Laboratory results as given in ChEMBL document CHEMBL2384958, “Potential of lichen secondary metabolites against Plasmodium liver stage parasites with FAS-II as the potential target” (J Nat Prod, 2013).
≈ marks a conversion by molar mass, not a printed value. Calls of active or inactive are those of the source. No cut-off for these calls is given here.

Columns and labels:
[1] = Inhibition of Staphylococcus aureus FabI using dodecenoyl ACP at pH 7.8
[2] = Inhibition of Plasmodium falciparum FabZ using crotonoyl-CoA as substrate preincubated for 10 mins prior to substrate addition
[3] = Cytotoxicity against human Huh7.5 cells after 24 hrs by Cell-titerGlo luminescence assay; format: cell-based; conditions: Huh-7, 24 h
Outline: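 HuH7.5 human hepatoma cells (30 000/well) in advanced DMEM complete medium were exposed to compounds for 24 h, or to 0.1% DMSO as reference. Viability was read by CellTiter-Glo luminescence.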

[4] = Inhibition of Plasmodium falciparum FabG using acetoacetyl-CoA as substrate
Escherichia coli = assay: Antibacterial activity against Escherichia coli ATCC 8739; format: functional, organism-based; conditions: ATCC 8739, ATCC 8739
Outline: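 E. coli ATCC 8739 whole cells tested in triplicate by a previously reported method. Compounds were fully solubilized beforehand, with brief agitation or sonication used for DMSO solutions at high test concentrations (>120 μM).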

[5] = Inhibition of Plasmodium falciparum FabI using crotonoyl-CoA as substrate preincubated for 10 mins prior to substrate addition
Plasmodium berghei [6] = assay: Antiplasmodial activity against liver stage of Plasmodium berghei ANKA expressing GFP infected in human Huh7.5 cells assessed as decrease in size at 1 uM after 48 hrs by immunofluorescence analysis; format: functional, organism-based; conditions: Huh-7
Outline: (§1)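 HuH7.5 cells (50 000/well, chambered slides) were infected with 33 000 freshly dissected P. berghei GFP sporozoites and incubated 48 h with compound or 0.1% DMSO. Cells were fixed in 10% neutral buffered formalin and stained with mouse anti-Plasmodium HSP70 (FITC) plus Hoechst. Parasite size was imaged by fluorescence microscopy with a 40× objective.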

[7] = system: Mycobacterium tuberculosis; assay: Antimycobacterial activity against Mycobacterium tuberculosis ATCC 27294; format: functional
[8] = biological target: T1, Enoyl-[acyl-carrier-protein] reductase [NADH] FabI (Escherichia coli K-12, UniProt P0AEK4); assay: Inhibition of Escherichia coli FabI using 2-dodecenoyl-CoA as substrate at pH 8
T1 sequence (P0AEK4 whole entry): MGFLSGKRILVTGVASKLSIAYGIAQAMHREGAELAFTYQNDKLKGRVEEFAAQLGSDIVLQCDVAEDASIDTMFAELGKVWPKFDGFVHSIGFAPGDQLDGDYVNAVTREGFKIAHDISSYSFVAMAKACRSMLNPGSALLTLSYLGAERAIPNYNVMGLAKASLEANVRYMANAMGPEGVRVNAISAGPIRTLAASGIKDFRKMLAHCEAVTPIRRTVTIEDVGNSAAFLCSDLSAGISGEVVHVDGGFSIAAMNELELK

[9] = Inhibition of Mycobacterium tuberculosis FabI using 2-dodecenoyl-CoA as substrate at pH 6.8
Danio rerio [10] = organism: Danio rerio; assay: Toxicity in zebrafish larva measured at 4 days postfertilization; format: organism-based; conditions: in vivo, 96 h
Outline: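 Transgenic fabp10a:DsRed2 larvae raised at 28.5 °C (14 h light/10 h dark), sorted for liver fluorescence at 3 dpf and exposed to compounds, 10 larvae per well; general and heart toxicity checked at 4 dpf to set maximum-tolerated concentration.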

Plasmodium berghei [11] = assay: Antiplasmodial activity against liver stage of Plasmodium berghei ANKA expressing GFP infected in human Huh7.5 cells assessed as reduction in PB18S gene expression after 48 hrs by qRT-PCR analysis; format: functional, organism-based; conditions: Huh-7, 48 h
Outline: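 HuH7.5 cells infected with freshly dissected P. berghei GFP sporozoites (30 000 per 60 000 cells); 48 h culture with compounds (10 to 100 μM) at 37 °C, media changed every 24 h. Total RNA extracted, DNase treated; PB18S expression normalized to DMSO controls; IC50 estimated; atovaquone positive control.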

Danio rerio [12] = organism: Danio rerio; assay: Hepatotoxicity in zebrafish larva expressing fabp10a:DsRed2 assessed as change in liver size at 0.3 uM measured at 6 days postfertilization by fluorescence microscopic analysis; format: toxicity, organism-based; conditions: in vivo, 144 h
Outline: (§2)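 Transgenic fabp10a:DsRed2 zebrafish were raised at 28.5 °C on a 14 h light/10 h dark cycle. Larvae were sorted at 3 dpf for liver fluorescence and exposed to compounds at 10 per well, with 1% DMSO controls. General and heart toxicity were checked at 4 dpf, dosing went up to the maximum-tolerated concentration, and five liver phenotypes were scored at 6 dpf by fluorescence microscopy.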

Plasmodium berghei [13] = assay: Antiplasmodial activity against liver stage of Plasmodium berghei ANKA expressing GFP infected in human Huh7.5 cells assessed as decrease in size at 10 uM after 48 hrs by immunofluorescence analysis; format: functional, organism-based; conditions: Huh-7; outline: as §1
Danio rerio [14] = organism: Danio rerio; assay: Hepatotoxicity in zebrafish larva expressing fabp10a:DsRed2 assessed as reduction in liver size at 60.2 uM measured at 6 days postfertilization by fluorescence microscopic analysis; format: toxicity, organism-based; conditions: in vivo, 144 h; outline: as §2
Plasmodium falciparum = assay: Antiplasmodial activity against blood stage of chloroquine and pyrimethamine-resistant Plasmodium falciparum K1 after 48 hrs by [3H]-hypoxanthine incorporation assay; format: functional, organism-based
Outline: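 0.4% parasitemia in assay medium with 15 μM hypoxanthine; compounds incubated 48 h before 3H-hypoxanthine added; run in duplicate.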

KB = assay: Cytotoxicity against human KB cells after 72 hrs by Alamar Blue assay; format: functional, cell-based
Danio rerio [15] = organism: Danio rerio; assay: Hepatotoxicity in zebrafish larva expressing fabp10a:DsRed2 assessed as change in liver size at 3.6 to 60.2 uM measured at 6 days postfertilization by fluorescence microscopic analysis relative to control; format: toxicity, organism-based; conditions: in vivo, 144 h; outline: as §2
Plasmodium = assay: Antiplasmodial activity against blood stage of Plasmodium; format: functional
Outline: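 P. falciparum K1 (chloroquine/pyrimethamine-resistant) culture with 3H-hypoxanthine incorporation read-out, run in duplicate. Assay medium held 15 μM hypoxanthine, parasitemia 0.4%, and compounds were incubated 48 h before 3H-hypoxanthine was added.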

Plasmodium berghei [16] = assay: microbe, parasite or virus in culture; conditions: Huh-7
Plasmodium berghei [17] = assay: microbe, parasite or virus in culture; conditions: ANKA, HepG2
Staphylococcus aureus = assay: Antibacterial activity against Staphylococcus aureus ATCC 6538; format: functional
Outline: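 S. aureus ATCC 6538 whole cells tested in triplicate by a previously reported method. Compounds were fully solubilized beforehand, with brief agitation or sonication for high test concentrations (>120 μM) in DMSO.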

Danio rerio [18] = organism: Danio rerio; assay: Hepatotoxicity in zebrafish larva expressing fabp10a:DsRed2 assessed as enlargement of liver at 15.5 uM measured at 6 days postfertilization by fluorescence microscopic analysis; format: toxicity, organism-based; conditions: in vivo, 144 h; outline: as §2

CC(=O)C1=C(O)C=C2Oc3c(C(C)=O)c(O)c(C)c(O)c3[C@@]2(C)C1=O [(+)-USNIC ACID]
IC50 [1]: 190 µM | IC50 [2]: > 200 µM | IC50 [3]: > 100 µM | IC50 [4]: > 200 µM | IC50 (Escherichia coli): > 64 µM | IC50 [5]: > 200 µM | Activity (Plasmodium berghei [6]): Active | MIC [7]: 15.1 µM (≈ 5.2 µg/mL) | IC50 [8]: 47 µM | IC50 [9]: 190 µM | MTD (Danio rerio [10]): 0.3 µM | IC50 (Plasmodium berghei [11]): 2.3 µM | Activity (Danio rerio [12]): Non-toxic | Activity (Plasmodium berghei [13]): Active

COc1cc(C)c(C(=O)Oc2cc(C)c(C(=O)O)c(O)c2)c(O)c1 [EVERNIC ACID]
IC50 [1]: 170 µM | Activity (Danio rerio [14]): Toxic | IC50 (Plasmodium falciparum): 142 µM | IC50 [2]: 10.7 µM | IC50 [3]: > 100 µM | IC50 [4]: > 200 µM | IC50 (Escherichia coli): > 64 µM | IC50 [5]: 36.1 µM | IC50 [8]: 90 µM | MTD (Danio rerio [10]): 60.2 µM | IC50 (KB): 190 µM | Activity (Danio rerio [15]): >= 40% | IC50 (Plasmodium berghei [11]): 77.3 µM | Activity (Plasmodium berghei [13]): inactive

COc1cc(NC(C)CCCN)c2ncccc2c1 (centres undefined) [PRIMAQUINE]
IC50 (Plasmodium): 1.4 µM | IC50 (Plasmodium berghei [16]): 7.5 µM | IC50 (Plasmodium berghei [17]): 7.5 µM

COc1cc(C(=O)O)c2c(c1C)OC(=O)c1c(C)cc(O)c(C=O)c1O2 [PSOROMIC ACID]
IC50 [1]: > 200 µM | IC50 (Plasmodium falciparum): 29.2 µM | IC50 [2]: 35.2 µM | IC50 [3]: > 100 µM | IC50 [4]: 183 µM | IC50 (Escherichia coli): > 64 µM | IC50 [5]: 71.4 µM | MIC [7]: 123 µM (≈ 44 µg/mL) | IC50 [8]: > 200 µM | MTD (Danio rerio [10]): 3.6 µM | IC50 (KB): 31.6 µM | Activity (Danio rerio [15]): >= 40% | IC50 (Plasmodium berghei [11]): 31.6 µM | Activity (Plasmodium berghei [13]): inactive

COC(=O)/C(=C1/OC(=O)C(c2ccccc2)=C1O)c1ccccc1 [VULPINIC ACID]
IC50 [1]: 90 µM | IC50 (Plasmodium falciparum): 48.5 µM | IC50 [2]: 20.5 µM | IC50 [3]: > 100 µM | IC50 [4]: > 200 µM | IC50 (Escherichia coli): > 64 µM | IC50 [5]: > 140 µM | IC50 [8]: 84 µM | MTD (Danio rerio [10]): 15.5 µM | Activity (Danio rerio [15]): >= 40% | MIC (Staphylococcus aureus): 32 µM (≈ 10.3 µg/mL) | Activity (Danio rerio [18]): Toxic | IC50 (Plasmodium berghei [11]): 10.2 µM | Activity (Plasmodium berghei [13]): Active
